Reference: ChEMBL document CHEMBL5543124, “Lead Compound Development of SRC-3 Inhibitors with Improved Pharmacokinetic Properties and Anticancer Efficacy” (J Med Chem, 2024)
Activity calls are given as the source filed them. The rule behind the calls is not given here.

Assays:
[1] = AUC (0 to t) in CD-1 mouse at 1 mg/kg,iv administration measured upto 48 hrs by LC-MS/MS analysis; type: ADME, organism-based; settings: in vivo
Outline: (§1)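 Single intravenous bolus in ICR male mice (n = 3, 6 weeks); dosing solution 0.5 mg/mL in 20% DMSO, 16% PEG, 4% dextrose in PBS. Tail-vein blood (10 μL) taken at 2, 5, 15, 30 min and 1, 2, 4, 8, 24, 48 h. Plasma quantified by LC-MS/MS against a 0.5–1000 ng/mL calibration; parameters from non-compartmental analysis.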

MDA-MB-468 [2] = experiment: Cytotoxicity against human MDA-MB-468 cells assessed as change in gene expression observed after 12 hrs by RNA-seq assay
[3] = molecular target: Nuclear receptor coactivator 3 (Homo sapiens) (UniProt Q9Y6Q9); experiment: Inhibition of recombinant His-tagged SRC-3 (unknown origin) expressed in baculovirus assessed as reduction in recruitment of p300 in ER complex at 0.15 uM incubated for 30 mins by pull-down based western blotting analysis
Chain of Nuclear receptor coactivator 3 (Homo sapiens) (Q9Y6Q9 2-1424 limits assumed): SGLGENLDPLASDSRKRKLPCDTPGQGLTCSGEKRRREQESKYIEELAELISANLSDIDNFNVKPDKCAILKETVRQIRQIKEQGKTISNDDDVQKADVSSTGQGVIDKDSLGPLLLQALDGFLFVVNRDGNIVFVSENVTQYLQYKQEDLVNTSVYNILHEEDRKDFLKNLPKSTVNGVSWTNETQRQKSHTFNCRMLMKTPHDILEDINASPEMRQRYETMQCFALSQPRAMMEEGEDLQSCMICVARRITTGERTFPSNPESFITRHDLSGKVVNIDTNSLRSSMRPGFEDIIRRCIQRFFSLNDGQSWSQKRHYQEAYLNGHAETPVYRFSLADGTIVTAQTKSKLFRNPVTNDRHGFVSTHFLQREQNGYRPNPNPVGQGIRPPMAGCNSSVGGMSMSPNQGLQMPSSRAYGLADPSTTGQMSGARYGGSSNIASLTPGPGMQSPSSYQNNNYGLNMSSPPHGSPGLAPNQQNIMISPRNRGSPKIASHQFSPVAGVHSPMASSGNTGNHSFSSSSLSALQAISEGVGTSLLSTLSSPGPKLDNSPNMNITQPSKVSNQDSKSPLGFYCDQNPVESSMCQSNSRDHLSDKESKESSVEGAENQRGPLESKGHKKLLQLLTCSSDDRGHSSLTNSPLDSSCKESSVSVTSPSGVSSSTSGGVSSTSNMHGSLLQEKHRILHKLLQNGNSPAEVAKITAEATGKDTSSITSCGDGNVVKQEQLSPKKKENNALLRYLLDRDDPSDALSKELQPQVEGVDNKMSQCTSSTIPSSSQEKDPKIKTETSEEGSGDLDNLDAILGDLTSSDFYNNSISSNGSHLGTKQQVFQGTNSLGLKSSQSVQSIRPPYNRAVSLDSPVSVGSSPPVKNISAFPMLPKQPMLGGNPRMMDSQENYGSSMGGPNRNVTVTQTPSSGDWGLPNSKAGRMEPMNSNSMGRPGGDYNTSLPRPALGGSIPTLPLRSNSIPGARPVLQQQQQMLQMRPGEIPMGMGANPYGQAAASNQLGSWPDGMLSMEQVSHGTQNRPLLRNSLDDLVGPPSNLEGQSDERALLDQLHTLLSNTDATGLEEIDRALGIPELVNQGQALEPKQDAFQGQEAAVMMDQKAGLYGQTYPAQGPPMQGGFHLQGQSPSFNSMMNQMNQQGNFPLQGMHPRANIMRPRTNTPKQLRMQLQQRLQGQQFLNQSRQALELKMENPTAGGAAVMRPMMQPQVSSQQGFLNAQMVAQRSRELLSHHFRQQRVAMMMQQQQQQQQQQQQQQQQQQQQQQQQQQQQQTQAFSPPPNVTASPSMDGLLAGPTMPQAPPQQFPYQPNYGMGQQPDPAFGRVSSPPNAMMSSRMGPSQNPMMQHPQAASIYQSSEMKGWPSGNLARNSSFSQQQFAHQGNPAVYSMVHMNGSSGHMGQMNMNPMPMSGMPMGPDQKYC
Outline: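 Purified baculovirus-expressed His-SRC-3-flag (0.1 μg) preincubated with compound or vehicle for 30 min on ice. Then 0.1 μg recombinant ERα and His-p300 plus ERE-containing DNA oligo and 1 μM 17β-estradiol added, 1 h on ice. ER complexes immunoprecipitated with anti-ERα antibody; SRC-3 and p300 detected by western blot.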

Mu-type opioid receptor = Mu-type opioid receptor (Homo sapiens, UniProt P35372); experiment: Antagonist activity at OPRM1 (unknown origin) by cAMP assay; type: toxicity
Chain of Mu-type opioid receptor (P35372 whole entry): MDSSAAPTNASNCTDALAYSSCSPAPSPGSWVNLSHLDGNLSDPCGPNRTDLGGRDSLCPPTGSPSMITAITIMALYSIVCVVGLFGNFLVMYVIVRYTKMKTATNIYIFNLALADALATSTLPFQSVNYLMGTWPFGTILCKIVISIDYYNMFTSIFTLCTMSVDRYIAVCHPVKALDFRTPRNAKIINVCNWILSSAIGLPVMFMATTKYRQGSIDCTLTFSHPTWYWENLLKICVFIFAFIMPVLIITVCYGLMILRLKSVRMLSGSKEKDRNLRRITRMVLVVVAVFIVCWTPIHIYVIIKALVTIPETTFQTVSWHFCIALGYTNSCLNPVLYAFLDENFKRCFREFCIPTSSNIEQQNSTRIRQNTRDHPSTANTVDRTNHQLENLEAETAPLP
Outline: (§2)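 Tested in a commercial off-target safety screening panel of 78 targets. Values reported as RC50, taken as IC50 except for agonist mode, where RC50 is EC50.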

Endothelin-1 receptor = molecular target: T1, Endothelin-1 receptor (Homo sapiens, UniProt P25101); experiment: Antagonist activity at EDNRA (unknown origin) by calcium flux assay; type: toxicity; outline: as §2
T1 sequence (P25101 whole entry): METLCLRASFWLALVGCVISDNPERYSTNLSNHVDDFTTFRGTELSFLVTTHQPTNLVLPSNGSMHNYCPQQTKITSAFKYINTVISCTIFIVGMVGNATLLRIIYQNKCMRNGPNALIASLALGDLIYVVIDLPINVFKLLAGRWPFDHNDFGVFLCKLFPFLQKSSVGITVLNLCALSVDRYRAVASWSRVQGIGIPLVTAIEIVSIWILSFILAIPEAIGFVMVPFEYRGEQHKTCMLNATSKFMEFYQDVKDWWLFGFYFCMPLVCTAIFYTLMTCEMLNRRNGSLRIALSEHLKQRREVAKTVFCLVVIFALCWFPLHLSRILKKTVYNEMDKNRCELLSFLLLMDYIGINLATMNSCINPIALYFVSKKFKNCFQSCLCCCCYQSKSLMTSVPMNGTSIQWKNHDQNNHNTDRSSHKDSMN

[4] = molecular target: Voltage-gated inwardly rectifying potassium channel KCNH2 (Homo sapiens, UniProt Q12809); experiment: Inhibition of hERG; type: toxicity
Chain of Voltage-gated inwardly rectifying potassium channel KCNH2 (Q12809 whole entry): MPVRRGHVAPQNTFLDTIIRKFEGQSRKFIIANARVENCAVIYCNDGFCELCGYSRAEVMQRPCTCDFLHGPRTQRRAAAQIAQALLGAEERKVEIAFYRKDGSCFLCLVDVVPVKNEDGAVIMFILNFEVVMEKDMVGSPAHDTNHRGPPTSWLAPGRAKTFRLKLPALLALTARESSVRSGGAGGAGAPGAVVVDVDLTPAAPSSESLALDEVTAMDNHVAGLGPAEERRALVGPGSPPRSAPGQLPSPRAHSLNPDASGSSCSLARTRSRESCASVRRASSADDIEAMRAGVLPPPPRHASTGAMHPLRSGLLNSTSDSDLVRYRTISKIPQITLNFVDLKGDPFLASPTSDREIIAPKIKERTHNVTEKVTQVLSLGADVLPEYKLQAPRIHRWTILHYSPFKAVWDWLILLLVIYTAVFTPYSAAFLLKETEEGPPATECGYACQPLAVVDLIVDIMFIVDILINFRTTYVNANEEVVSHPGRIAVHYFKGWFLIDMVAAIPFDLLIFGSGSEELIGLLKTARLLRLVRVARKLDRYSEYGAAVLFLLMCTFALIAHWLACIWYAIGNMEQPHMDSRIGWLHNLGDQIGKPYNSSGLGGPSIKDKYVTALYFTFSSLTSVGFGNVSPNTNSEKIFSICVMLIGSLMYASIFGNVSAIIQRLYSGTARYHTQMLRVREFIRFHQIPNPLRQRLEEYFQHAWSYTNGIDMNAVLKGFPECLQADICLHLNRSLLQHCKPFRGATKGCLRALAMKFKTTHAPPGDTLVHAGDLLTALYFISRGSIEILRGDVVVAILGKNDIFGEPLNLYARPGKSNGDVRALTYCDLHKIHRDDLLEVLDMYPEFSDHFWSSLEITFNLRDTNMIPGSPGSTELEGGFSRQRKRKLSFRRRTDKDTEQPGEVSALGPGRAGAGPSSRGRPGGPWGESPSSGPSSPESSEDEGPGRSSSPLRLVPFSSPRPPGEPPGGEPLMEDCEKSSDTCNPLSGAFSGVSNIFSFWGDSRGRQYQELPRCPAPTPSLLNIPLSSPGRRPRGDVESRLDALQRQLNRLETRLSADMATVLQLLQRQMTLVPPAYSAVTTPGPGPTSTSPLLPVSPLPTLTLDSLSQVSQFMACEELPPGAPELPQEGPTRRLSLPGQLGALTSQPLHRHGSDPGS

[5] = AUC (0 to t) in CD-1 mouse at 10 mg/kg,po administration measured upto 48 hrs by LC-MS/MS analysis; type: ADME, organism-based; settings: in vivo
Outline: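 Oral gavage in ICR male mice (n = 3); dosing solution 1 mg/mL in 20% DMSO, 16% PEG, 4% dextrose in PBS. Tail-vein blood (10 μL) taken at 15, 30 min and 1, 2, 4, 8, 24, 48 h. Plasma quantified by LC-MS/MS against a 0.5–1000 ng/mL calibration; parameters from a non-compartmental extravascular model.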

[6] = Clearance in CD-1 mouse at 1 mg/kg,iv administration measured upto 48 hrs by LC-MS/MS analysis; type: ADME, organism-based; settings: in vivo; outline: as §1
[7] = molecular target: T2, Prostaglandin G/H synthase 2 (Homo sapiens, UniProt P35354); experiment: Inhibition of COX2 (unknown origin); type: toxicity; outline: as §2
T2 sequence (P35354 whole entry): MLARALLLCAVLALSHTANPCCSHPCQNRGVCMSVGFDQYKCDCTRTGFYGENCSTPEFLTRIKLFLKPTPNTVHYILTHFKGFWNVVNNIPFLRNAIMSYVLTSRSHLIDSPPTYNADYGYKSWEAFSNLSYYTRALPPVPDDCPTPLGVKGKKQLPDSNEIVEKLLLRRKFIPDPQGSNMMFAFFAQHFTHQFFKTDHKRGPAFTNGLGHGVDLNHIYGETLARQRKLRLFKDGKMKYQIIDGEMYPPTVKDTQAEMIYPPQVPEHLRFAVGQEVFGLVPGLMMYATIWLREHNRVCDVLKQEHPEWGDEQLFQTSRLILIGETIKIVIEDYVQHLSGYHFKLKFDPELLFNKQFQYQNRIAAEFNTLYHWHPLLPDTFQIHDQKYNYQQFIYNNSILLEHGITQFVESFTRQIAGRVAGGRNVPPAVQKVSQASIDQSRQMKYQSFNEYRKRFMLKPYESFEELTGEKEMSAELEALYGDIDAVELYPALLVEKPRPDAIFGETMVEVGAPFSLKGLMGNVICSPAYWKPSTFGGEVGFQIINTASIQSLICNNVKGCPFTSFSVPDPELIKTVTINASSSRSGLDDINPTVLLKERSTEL

[8] = Antitumor activity against patient derived MDA-PCa-118b cells xenografted in SCID mouse assessed as reduction in ratio of tumor area to femur area at 10 mg/kg,ip administration measured after 4 weeks by CT imaging analysis; type: functional, Homo sapiens; set-up: scale not given: the % may be the effect or the level left
Outline: (§3)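 AR-PDX 118b cells (1×10^5) injected via intra-femoral artery in male SCID mice (8–9 weeks). After 2 weeks, 10 mg/kg/day ip or vehicle for 4 weeks (n = 9/group). X-ray imaging every two weeks. At the end, femurs CT-scanned (5 per group) with 3D-reconstruction tumor size, and H&E histology used for tumor/femur area ratio.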

MDA-PCa-118b = experiment: Antitumor activity against patient derived MDA-PCa-118b cells xenografted in SCID mouse assessed as reduction in bone damage at 10 mg/kg,ip administration measured after 4 weeks by X-ray imaging analysis; type: functional, organism-based; settings: Homo sapiens; outline: as §3
[9] = Toxicity in SCID mouse orthotopically xenografted with human Panc-1-Luc cells assessed as change in body weight at 10 mg/kg,ip administration once daily for 63 days; type: organism-based; settings: in vivo, 1512 h, time 63 day
Outline: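 Male SCID mice (8 weeks) received orthotopic pancreatic implants of Panc-1-Luc cells (0.5×10^6 per mouse). Mice randomized by luciferase imaging (n=5 per group). From day 8, dosed 10 mg/kg i.p. or solvent vehicle once daily. Body weight recorded weekly; mice euthanized at day 63.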

Prostate cancer organoid = experiment: Antitumor activity against patient derived Prostate cancer PDX organoid assessed as reduction in organoid growth measured after 2 weeks; type: functional, tissue-based; settings: Homo sapiens
Outline: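 Single cells from prostate cancer PDX tumors (collagenase I/III digest); 20000 cells embedded in collagen gel and cultured overnight, then treated or vehicle for 14 days with at least 5 wells per dose. Organoids imaged and counted on day 14; groups compared by Student t test.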

MDA-MB-468 [10] = experiment: Cytotoxicity against human MDA-MB-468 cells assessed as inhibition of cell growth preincubated for 3 to 6 hrs followed by compound washout and incubated for 72 hrs by MTT assay; type: functional, cell-based; settings: time 3-6 hrs
Outline: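 MDA-MB-468 cells (RPMI 1640, 5% FBS) exposed to compound for varying durations, washed with PBS, then kept in culture to a total of 72 h. Viability read by MTT; EC50 and EC90 determined at each exposure time.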

AUCt [1]: 737 ng·h/mL | inhibition [3]: Active | AUCt [5]: 1719 ng·h/mL | clearance [6]: 22 mL/min/kg
SMILES: C/C(=N\N=c1/[nH]c2cc(F)c(F)cc2n1C)c1ccc(F)cn1
Activity (MDA-MB-468 [2]): Active | IC50 (Mu-type opioid receptor): 3.1 µM | IC50 (Endothelin-1 receptor): 4 µM | IC50 [4]: 2.7 µM | IC50 [7]: 3 µM | Activity [8]: >50% | Activity (MDA-PCa-118b): Active | Activity [9]: Non-Toxic | Activity (Prostate cancer organoid): Active | Activity (MDA-MB-468 [10]): Active
